ChEMBL document CHEMBL1144684, “Evaluation of a series of naphthamides as potent, orally active vascular endothelial growth factor receptor-2 tyrosine kinase inhibitors” (J Med Chem, 2008)
pIC50: −log10 of the molar value. Calls of active or inactive are those of the source. No cut-off for these calls is given here.

Experiments:
[1] = system: HUVEC; experiment: Selectivity of IC50 for VEGF-induced proliferation over IC50 for bFGF-induced proliferation of HUVEC; type: functional, Homo sapiens
Method in brief: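 HUVECs were seeded at 3000 cells/well in DMEM/10% FBS with pen/strep and cultured for 22 h. They were preincubated 2 h with serially diluted compound, then stimulated with 50 ng/mL VEGF or 20 ng/mL bFGF for 72 h at 37 °C, 5% CO2. Cells were washed, frozen at -70 °C and stained with CyQuant. IC50s came from a four-parameter logistic fit, averaged over ≥2 experiments; the VEGF IC50 was compared against the bFGF IC50.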

[2] = Intrinsic clearance in rat liver microsomes at 1 uM; type: ADME, Microsome; conditions: read-out: Stability
Method in brief: (§1)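 Human or rat liver microsomes (0.25 mg protein/mL) with 1 mM NADPH, 2 mM MgCl2 in 50 mM potassium phosphate pH 7.4 at 37 °C; compound 1 µM final. Sampled 0–40 min into acetonitrile, LC-MS/MS; ln % remaining vs time slope gives T1/2; CLint = (0.693/T1/2)/0.25 mg/mL.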

[3] = Intrinsic clearance in human liver microsomes at 1 uM; type: ADME, Microsome; conditions: read-out: Stability; method in brief: as §1
[4] = Clearance in Sprague-Dawley rat at 1 mg/kg, iv; type: ADME, organism-based; set-up: dose 1 mg/kg, route intravenous; conditions: in vivo
Method in brief: (§2)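 Male Sprague–Dawley rats dosed iv via femoral vein as DMSO solution (1 or 0.5 mg/kg) or po by gavage as OraPlus suspension (pH 2.0–2.2 with methanesulfonic acid; 10 or 2 mg/kg). Serial jugular blood over 12–24 h; plasma acetonitrile precipitation, LC-MS/MS (MRM) with internal standard; noncompartmental parameters.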

[5] = system: Liver microsomes; experiment: Metabolic stability assessed as covalent binding in absence of NADPH in rat liver microsomes at 10 uM after 1 hr; type: ADME, Microsome
Method in brief: (§3)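 14C-labelled compound at 10 µM with human or rat liver microsomes (1 mg/mL) in 0.1 M potassium phosphate pH 7.4, with or without 1 mM NADPH and 1 mM glutathione, 60 min; quenched with ice-cold acetonitrile. Pellet washed with 80% methanol and ethanol/ether, solubilized, protein by BCA, radioactivity by scintillation counting.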

[6] = system: Liver microsomes; experiment: Metabolic stability assessed as covalent binding in presence of NADPH and GSH in rat liver microsomes at 10 uM after 1 hr; type: ADME, Microsome; method in brief: as §3
[7] = Volume of distribution at steady state in Sprague-Dawley rat at 1 mg/kg, iv; type: ADME, organism-based; set-up: dose 1 mg/kg, route intravenous; conditions: in vivo, read-out: Vdss
Method in brief: (§4)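 Male Sprague–Dawley rats given 1 mg/kg iv via femoral vein as DMSO solution or 10 mg/kg by oral gavage as OraPlus suspension, pH adjusted to 2.0–2.2 with methanesulfonic acid. Serial jugular blood over 12–24 h; plasma protein-precipitated with acetonitrile, quantified by LC-MS/MS (MRM) with internal standard; noncompartmental parameters.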

[8] = Half life in Sprague-Dawley rat at 1 mg/kg, iv; type: ADME, organism-based; set-up: dose 1 mg/kg, route intravenous; conditions: in vivo; method in brief: as §2
[9] = AUC (0 to infinity) in Sprague-Dawley rat at 2 mg/kg, po; type: ADME, organism-based; set-up: time infinity, dose 2 mg/kg, route oral; conditions: plasma; method in brief: as §2
[10] = Cmax in Sprague-Dawley rat at 2 mg/kg, po; type: ADME, organism-based; set-up: dose 2 mg/kg, route oral; conditions: in vivo; method in brief: as §2
[11] = Tmax in Sprague-Dawley rat at 2 mg/kg, po; type: ADME, organism-based; set-up: dose 2 mg/kg, route oral; conditions: in vivo
Method in brief: (§5)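 Male Sprague–Dawley rats dosed iv at 0.5 mg/kg as DMSO solution or po at 2 mg/kg as suspension in 100% OraPlus. Serial jugular blood, plasma LC-MS/MS quantitation, noncompartmental analysis.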

[12] = Oral bioavailability in Sprague-Dawley rat at 2 mg/kg; type: ADME, organism-based; conditions: in vivo; method in brief: as §5
[13] = Aqueous solubility in 0.01 N Hcl; type: physicochemical
[14] = target: Vascular endothelial growth factor receptor 1 (Homo sapiens, UniProt P17948); experiment: Inhibition of human VEGFR1
[15] = target: Vascular endothelial growth factor receptor 3 (Homo sapiens) (UniProt P35916); experiment: Inhibition of human VEGFR3
[16] = target: Platelet-derived growth factor receptor alpha (Homo sapiens) (UniProt P16234); experiment: Inhibition of PDGFRalpha
[17] = target: Mast/stem cell growth factor receptor Kit (Homo sapiens) (UniProt P10721); experiment: Inhibition of c-Kit
[18] = target: Macrophage colony-stimulating factor 1 receptor (Homo sapiens) (UniProt P07333); experiment: Inhibition of c-fms
[19] = target: Tyrosine-protein kinase Lyn (Homo sapiens, UniProt P07948); experiment: Inhibition of Lyn
[20] = system: Mus musculus; experiment: Inhibition of VEGF-induced vascular permeability in HEK293 cells expressing mouse recombinant VEGF implanted in CD1 nu/nu mouse assessed as Matrigel plug at 3 mg/kg, po after 6 hrs; type: functional, organism-based; set-up: dose 3 mg/kg
Method in brief: (§6)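 HEK293 cells expressing murine VEGF (or vector) suspended in Matrigel, injected sc ventrally into CD-1 nu/nu mice. At 24 h, single oral gavage dose as OraPlus suspension; 6 h later Evans blue quantified in 1 cm2 skin over plug; plasma level taken at 6 h; n = 5/group.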

[21] = system: Rattus norvegicus; experiment: Inhibition of VEGF-induced angiogenesis in VEGF-soaked disk implanted in Sprague-Dawley rat cornea assessed as number of blood vessels intersecting the midpoint between disk and limbus after 7 days; type: functional; conditions: 168 h
[22] = AUC in VEGF-soaked disk implanted in Sprague-Dawley rat; type: ADME, organism-based; conditions: plasma
[23] = Cmax in VEGF-soaked disk implanted in Sprague-Dawley rat; type: ADME, organism-based; conditions: in vivo
[24] = system: Liver microsomes; experiment: Metabolic stability assessed as covalent binding in presence of NADPH in human liver microsomes at 10 uM after 1 hr; type: ADME, Microsome; method in brief: as §3
[25] = system: Liver microsomes; experiment: Metabolic stability assessed as covalent binding in absence of NADPH in human liver microsomes at 10 uM after 1 hr; type: ADME, Microsome; method in brief: as §3
[26] = system: Liver microsomes; experiment: Metabolic stability assessed as covalent binding in presence of NADPH and GSH in human liver microsomes at 10 uM after 1 hr; type: ADME, Microsome; method in brief: as §3
[27] = system: Liver microsomes; experiment: Metabolic stability assessed as covalent binding in presence of NADPH in rat liver microsomes at 10 uM after 1 hr; type: ADME, Microsome; method in brief: as §3
[28] = target: Angiopoietin-1 receptor (Homo sapiens, UniProt Q02763); experiment: Inhibition of Tie2
[29] = target: Hepatocyte growth factor receptor (Homo sapiens, UniProt P08581); experiment: Inhibition of c-Met
[30] = target: Tyrosine-protein kinase Lck (Homo sapiens, UniProt P06239); experiment: Inhibition of Lck
[31] = target: T1, Aurora kinase A (Homo sapiens, UniProt O14965); experiment: Inhibition of Aurora A
T1 sequence (O14965 whole entry): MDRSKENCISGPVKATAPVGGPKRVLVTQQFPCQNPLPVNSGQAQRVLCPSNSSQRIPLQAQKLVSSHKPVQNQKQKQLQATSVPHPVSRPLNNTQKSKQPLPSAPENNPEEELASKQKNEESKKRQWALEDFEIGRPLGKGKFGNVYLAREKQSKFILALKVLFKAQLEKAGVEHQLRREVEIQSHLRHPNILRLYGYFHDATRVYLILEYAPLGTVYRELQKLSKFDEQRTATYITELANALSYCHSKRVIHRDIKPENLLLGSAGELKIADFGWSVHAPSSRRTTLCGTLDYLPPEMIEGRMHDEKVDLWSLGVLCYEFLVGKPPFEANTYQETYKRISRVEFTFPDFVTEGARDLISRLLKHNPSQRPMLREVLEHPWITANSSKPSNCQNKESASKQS

[32] = target: Aurora kinase B (Homo sapiens, UniProt Q96GD4); experiment: Inhibition of Aurora B
[33] = system: HUVEC; experiment: Inhibition of VEGF-induced proliferation of HUVEC; type: functional, cell-based; conditions: Homo sapiens
[34] = system: HUVEC; experiment: Inhibition of bFGF-induced proliferation of HUVEC; type: functional, cell-based; conditions: Homo sapiens
Method in brief: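 HUVEC seeded at 3000/well in DMEM with 10% FBS, 22 h; 2 h preincubation with serial compound dilutions, then 50 ng/mL VEGF or 20 ng/mL bFGF for 72 h at 37 °C. Freeze–thaw, CyQuant DNA dye read-out; IC50 by four-parameter logistic fit, averaged over ≥2 experiments.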

[35] = target: Vascular endothelial growth factor receptor 2 (Homo sapiens, UniProt P35968)
[36] = AUC (0 to infinity) in Sprague-Dawley rat at 10 mg/kg, po; type: ADME, organism-based; set-up: dose 10 mg/kg, route oral, time infinity; conditions: plasma; method in brief: as §2
[37] = Cmax in Sprague-Dawley rat at 10 mg/kg, po; type: ADME, organism-based; set-up: dose 10 mg/kg, route oral; conditions: in vivo; method in brief: as §2
[38] = Tmax in Sprague-Dawley rat at 10 mg/kg, po; type: ADME, organism-based; set-up: dose 10 mg/kg, route oral; conditions: in vivo; method in brief: as §4
[39] = Oral bioavailability in Sprague-Dawley rat at 10 mg/kg; type: ADME, organism-based; conditions: in vivo; method in brief: as §4
[40] = target: Receptor-type tyrosine-protein kinase FLT3 (Homo sapiens) (UniProt P36888); experiment: Inhibition of Flt3
[41] = target: Tyrosine-protein kinase Fgr (Homo sapiens, UniProt P09769); experiment: Inhibition of FGR
[42] = system: Mus musculus; experiment: Inhibition of VEGF-induced vascular permeability in HEK293 cells expressing mouse recombinant VEGF implanted in CD1 nu/nu mouse assessed as Matrigel plug at 10 mg/kg, po after 6 hrs; type: functional, organism-based; set-up: dose 10 mg/kg; method in brief: as §6
[43] = target: Tyrosine-protein kinase ABL1 (Homo sapiens, UniProt P00519)

Sequence of Tyrosine-protein kinase Lyn (P07948 whole entry): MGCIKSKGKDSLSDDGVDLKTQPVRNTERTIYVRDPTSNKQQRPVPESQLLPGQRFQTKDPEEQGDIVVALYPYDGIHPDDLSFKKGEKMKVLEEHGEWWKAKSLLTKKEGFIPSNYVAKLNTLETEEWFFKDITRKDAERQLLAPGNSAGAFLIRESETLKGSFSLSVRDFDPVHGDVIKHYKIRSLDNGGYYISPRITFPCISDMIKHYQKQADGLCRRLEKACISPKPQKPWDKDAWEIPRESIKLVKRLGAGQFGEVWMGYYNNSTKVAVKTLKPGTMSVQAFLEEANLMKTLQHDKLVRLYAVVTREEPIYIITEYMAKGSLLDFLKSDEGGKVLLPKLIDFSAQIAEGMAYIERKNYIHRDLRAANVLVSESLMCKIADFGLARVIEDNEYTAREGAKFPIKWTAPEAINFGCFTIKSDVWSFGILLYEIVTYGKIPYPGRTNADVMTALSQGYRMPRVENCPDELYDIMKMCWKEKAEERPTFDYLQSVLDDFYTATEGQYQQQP
Sequence of Angiopoietin-1 receptor (Q02763 whole entry): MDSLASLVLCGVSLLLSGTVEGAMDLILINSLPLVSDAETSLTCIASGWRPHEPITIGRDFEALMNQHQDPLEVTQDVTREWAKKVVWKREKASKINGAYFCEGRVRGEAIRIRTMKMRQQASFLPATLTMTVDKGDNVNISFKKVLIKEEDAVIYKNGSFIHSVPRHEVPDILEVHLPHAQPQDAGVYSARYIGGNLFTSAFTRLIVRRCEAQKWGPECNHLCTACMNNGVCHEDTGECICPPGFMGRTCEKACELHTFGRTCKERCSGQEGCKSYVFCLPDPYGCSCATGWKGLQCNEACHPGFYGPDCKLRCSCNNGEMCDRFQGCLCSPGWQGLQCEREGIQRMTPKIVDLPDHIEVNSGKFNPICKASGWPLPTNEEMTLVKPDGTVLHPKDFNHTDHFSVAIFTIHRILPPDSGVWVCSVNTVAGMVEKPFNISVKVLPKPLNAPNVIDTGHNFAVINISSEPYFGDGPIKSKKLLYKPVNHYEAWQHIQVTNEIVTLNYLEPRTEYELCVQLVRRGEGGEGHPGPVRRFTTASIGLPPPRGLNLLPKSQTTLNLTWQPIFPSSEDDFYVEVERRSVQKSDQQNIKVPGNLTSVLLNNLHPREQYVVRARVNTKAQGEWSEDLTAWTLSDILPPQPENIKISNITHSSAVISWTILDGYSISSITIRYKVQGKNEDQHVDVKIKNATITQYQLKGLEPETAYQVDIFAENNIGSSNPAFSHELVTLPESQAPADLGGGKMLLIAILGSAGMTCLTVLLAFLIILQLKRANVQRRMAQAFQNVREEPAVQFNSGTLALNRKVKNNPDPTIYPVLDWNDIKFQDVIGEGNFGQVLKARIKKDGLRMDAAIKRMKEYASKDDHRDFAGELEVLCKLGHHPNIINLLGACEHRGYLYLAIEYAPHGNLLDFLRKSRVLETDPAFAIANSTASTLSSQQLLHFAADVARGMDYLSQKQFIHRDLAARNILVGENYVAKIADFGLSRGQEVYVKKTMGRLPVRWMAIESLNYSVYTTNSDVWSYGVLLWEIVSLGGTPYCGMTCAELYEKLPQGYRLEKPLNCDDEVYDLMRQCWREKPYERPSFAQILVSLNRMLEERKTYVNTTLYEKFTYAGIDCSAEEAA
Sequence of Vascular endothelial growth factor receptor 1 (P17948 whole entry): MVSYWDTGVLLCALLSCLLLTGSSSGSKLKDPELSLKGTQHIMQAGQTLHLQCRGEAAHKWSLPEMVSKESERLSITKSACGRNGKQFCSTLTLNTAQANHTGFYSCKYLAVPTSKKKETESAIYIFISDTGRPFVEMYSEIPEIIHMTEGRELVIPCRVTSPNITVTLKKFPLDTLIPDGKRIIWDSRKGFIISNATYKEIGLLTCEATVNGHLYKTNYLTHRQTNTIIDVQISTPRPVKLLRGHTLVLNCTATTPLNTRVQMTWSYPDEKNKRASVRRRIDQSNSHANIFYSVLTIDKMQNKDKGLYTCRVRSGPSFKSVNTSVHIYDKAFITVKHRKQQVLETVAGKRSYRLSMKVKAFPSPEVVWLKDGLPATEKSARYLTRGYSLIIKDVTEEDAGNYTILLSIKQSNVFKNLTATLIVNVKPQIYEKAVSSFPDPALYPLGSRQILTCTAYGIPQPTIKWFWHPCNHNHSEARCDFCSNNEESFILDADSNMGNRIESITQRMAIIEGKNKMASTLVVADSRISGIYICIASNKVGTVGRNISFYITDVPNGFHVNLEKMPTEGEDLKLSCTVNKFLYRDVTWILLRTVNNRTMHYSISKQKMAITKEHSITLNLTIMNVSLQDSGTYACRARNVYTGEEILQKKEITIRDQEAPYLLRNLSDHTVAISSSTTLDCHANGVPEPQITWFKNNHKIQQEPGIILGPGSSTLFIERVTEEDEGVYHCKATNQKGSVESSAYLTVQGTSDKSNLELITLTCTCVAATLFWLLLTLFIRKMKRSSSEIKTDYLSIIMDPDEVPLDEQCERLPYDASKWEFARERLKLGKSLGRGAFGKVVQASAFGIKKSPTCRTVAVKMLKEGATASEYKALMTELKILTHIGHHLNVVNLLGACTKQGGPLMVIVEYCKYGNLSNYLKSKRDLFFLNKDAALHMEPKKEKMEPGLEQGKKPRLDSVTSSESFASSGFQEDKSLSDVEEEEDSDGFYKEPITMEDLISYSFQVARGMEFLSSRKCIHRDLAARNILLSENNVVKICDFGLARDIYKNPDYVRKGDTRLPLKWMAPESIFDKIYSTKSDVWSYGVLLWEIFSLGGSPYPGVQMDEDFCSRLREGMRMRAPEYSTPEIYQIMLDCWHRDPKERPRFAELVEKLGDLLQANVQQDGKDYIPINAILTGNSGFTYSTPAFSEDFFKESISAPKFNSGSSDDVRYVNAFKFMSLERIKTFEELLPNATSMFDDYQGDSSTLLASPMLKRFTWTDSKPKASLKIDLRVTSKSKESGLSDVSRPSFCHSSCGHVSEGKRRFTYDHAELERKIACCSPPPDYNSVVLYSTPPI
Sequence of Macrophage colony-stimulating factor 1 receptor (Homo sapiens) (P07333 whole entry): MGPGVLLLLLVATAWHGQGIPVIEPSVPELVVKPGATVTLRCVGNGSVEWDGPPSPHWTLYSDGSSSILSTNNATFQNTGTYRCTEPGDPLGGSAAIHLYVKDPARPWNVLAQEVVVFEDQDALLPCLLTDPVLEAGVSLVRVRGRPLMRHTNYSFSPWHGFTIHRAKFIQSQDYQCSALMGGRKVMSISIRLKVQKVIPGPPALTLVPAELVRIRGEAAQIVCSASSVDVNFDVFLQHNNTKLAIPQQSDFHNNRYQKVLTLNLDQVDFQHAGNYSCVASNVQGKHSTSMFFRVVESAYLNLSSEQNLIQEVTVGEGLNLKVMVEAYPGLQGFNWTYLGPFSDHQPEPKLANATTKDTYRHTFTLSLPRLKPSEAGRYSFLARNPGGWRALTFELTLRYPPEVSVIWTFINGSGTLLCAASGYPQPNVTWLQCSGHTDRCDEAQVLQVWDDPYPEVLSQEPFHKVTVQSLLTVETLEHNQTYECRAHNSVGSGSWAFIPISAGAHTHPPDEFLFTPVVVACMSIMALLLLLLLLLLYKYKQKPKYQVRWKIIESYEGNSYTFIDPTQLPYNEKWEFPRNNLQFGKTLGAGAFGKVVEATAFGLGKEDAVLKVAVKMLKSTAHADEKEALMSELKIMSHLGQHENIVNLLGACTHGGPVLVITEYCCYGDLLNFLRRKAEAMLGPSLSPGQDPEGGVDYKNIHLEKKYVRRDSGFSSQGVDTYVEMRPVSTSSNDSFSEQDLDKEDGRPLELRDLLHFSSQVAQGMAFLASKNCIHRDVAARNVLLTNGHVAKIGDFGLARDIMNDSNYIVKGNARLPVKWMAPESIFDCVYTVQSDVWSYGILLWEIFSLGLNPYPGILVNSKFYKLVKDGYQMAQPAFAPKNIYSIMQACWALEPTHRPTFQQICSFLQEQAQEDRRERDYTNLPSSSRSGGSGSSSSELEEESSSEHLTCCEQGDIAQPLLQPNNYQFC
Sequence of Aurora kinase B (Q96GD4 whole entry): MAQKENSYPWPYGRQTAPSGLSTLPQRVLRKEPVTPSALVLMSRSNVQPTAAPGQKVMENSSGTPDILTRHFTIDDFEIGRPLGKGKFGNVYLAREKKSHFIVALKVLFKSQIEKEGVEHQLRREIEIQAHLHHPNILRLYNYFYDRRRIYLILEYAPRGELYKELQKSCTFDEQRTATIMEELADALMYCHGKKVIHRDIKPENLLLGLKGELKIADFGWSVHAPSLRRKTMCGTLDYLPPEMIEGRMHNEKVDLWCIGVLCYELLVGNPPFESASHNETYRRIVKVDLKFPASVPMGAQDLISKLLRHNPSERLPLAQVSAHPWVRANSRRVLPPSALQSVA
Sequence of Tyrosine-protein kinase Lck (P06239 whole entry): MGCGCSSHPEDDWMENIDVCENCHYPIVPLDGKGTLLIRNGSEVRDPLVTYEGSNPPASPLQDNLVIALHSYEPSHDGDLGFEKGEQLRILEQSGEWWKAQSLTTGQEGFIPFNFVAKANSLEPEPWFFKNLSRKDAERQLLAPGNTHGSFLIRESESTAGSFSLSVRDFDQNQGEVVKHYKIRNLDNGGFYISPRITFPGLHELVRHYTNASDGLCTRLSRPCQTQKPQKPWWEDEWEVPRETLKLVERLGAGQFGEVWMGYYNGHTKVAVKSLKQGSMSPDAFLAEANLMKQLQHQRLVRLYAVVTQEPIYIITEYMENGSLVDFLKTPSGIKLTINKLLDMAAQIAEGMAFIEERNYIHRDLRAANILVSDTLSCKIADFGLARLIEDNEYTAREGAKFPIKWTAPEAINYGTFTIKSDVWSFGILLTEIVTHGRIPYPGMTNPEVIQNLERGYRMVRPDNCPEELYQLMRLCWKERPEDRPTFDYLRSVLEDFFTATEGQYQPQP

COCCNC(=O)c1cccc2cc(Oc3ccnc4cc(OC)c(OC)cc34)ccc12
Selectivity ratio [1]: >100
microsomal CLint at 1 µM [2]: 48 µL/min/mg
microsomal CLint at 1 µM [3]: 32 µL/min/mg
clearance [4]: 8.87 mL/min/kg
Stability [5]: 125 pmol/mg/h
Stability [6]: 1.6 pmol/mg/h
Vd [7]: 1.13 L/kg
half-life [8]: 1.6 h
AUC(0-inf) [9]: 3770 ng·h/mL
Cmax [10]: 543 ng/mL
Tmax [11]: 2 h
bioavailability [12]: 99%
solubility [13]: > 200 µg/mL
pIC50 [14]: 7.14
Activity [15]: Active
Activity [16]: Active
Activity [17]: Active
Activity [18]: Active
pIC50 [19]: 6.56
Cp [20]: 0.2 µM
ED50 [21]: 0.04 mg/kg
AUC [22]: 0.52 µM·h
Cmax [23]: 40 nM
Stability [24]: 321 pmol/mg/h
Stability [25]: 125 pmol/mg/h
Stability [26]: 1.6 pmol/mg/h
Stability [27]: 353 pmol/mg/h
pIC50 [28]: 4.60
pIC50 [29]: 4.70
pIC50 [30]: 5.92
pIC50 [31]: 5.14
pIC50 [32]: 6.89
pIC50 [33]: 9.19
pIC50 [34]: 5.94
pIC50 [35]: 7.92

COc1cc2nccc(Oc3ccc4c(C(=O)NC5CC5)cccc4c3)c2cc1OC
Selectivity ratio [1]: >100
microsomal CLint at 1 µM [2]: 21 µL/min/mg
microsomal CLint at 1 µM [3]: 31 µL/min/mg
clearance [4]: 2.18 mL/min/kg
Stability [5]: 1.5 pmol/mg/h
Stability [6]: 153 pmol/mg/h
Vd [7]: 1.04 L/kg
half-life [8]: 8.4 h
AUC(0-inf) [36]: 50200 ng·h/mL
Cmax [37]: 6150 ng/mL
Tmax [38]: 2.5 h
bioavailability [39]: 66%
solubility [13]: > 200 µg/mL
Activity [14]: Active
Activity [15]: Active
Activity [16]: Active
Activity [17]: Active
Activity [18]: Active
Activity [40]: inactive
pIC50 [41]: 6.40
pIC50 [19]: 7.57
Cp [42]: 1 µM
ED50 [21]: 0.01 mg/kg
AUC [22]: 0.32 µM·h
Cmax [23]: 20 nM
Stability [24]: 357 pmol/mg/h
Stability [25]: 1.5 pmol/mg/h
Stability [26]: 153 pmol/mg/h
Stability [27]: 60 pmol/mg/h
pIC50 [28]: 4.60
pIC50 [29]: 4.70
pIC50 [30]: 6.48
pIC50 [31]: 5.70
pIC50 [32]: 6.93
pIC50 [33]: 9.04
pIC50 [34]: 6.77
pIC50 [43]: 6.33
